Measurements: ChEMBL document CHEMBL2062482 (J Med Chem, 2012)

Key:
[1] = system: Cynomolgus monkey; assay: AUC (0 to infinity) in cynomolgus monkey at 1 mg/kg, iv; type: ADME, organism-based, Macaca fascicularis, Plasma; design: time infinity, dose 1 mg/kg, route intravenous; conditions: in vivo
Summary of the method: (§1)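 Single IV bolus, plasma sampled serially to 24 h post-dose, drug measured by LC-MS/MS, parameters by non-compartmental analysis. Rats and monkeys n = 3 per dose, dogs n = 3 at 1 mg/kg and n = 2 at 20 mg/kg. Nude mice n = 27 per dose level, n = 3 per time point. Mice received the HCl salt in 10% hydroxypropyl-β-cyclodextrin; rats, dogs and monkeys received the TFA salt in PBS.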

[2] = system: Rattus norvegicus; assay: Volume of distribution at steady state in Sprague-Dawley rat at 20 mg/kg, iv; type: ADME, organism-based; design: dose 20 mg/kg, route intravenous; conditions: in vivo
Summary of the method: (§2)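 Single IV bolus at 1 or 20 mg/kg of TFA salt in phosphate-buffered saline to male Sprague-Dawley rats (n = 3 per dose), Beagle dogs (n = 3 at 1 mg/kg, male; n = 2 at 20 mg/kg, male/female) and male cynomolgus monkeys (n = 3 per dose). Serial plasma to 24 h; LC-MS/MS; non-compartmental analysis.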

[3] = system: Canis familiaris; assay: Volume of distribution at steady state in Beagle dog at 20 mg/kg, iv; type: ADME, organism-based, Canis lupus familiaris; design: dose 20 mg/kg, route intravenous; conditions: in vivo; summary of the method: as §2
[4] = system: Cynomolgus monkey; assay: Volume of distribution at steady state in cynomolgus monkey at 20 mg/kg, iv; type: ADME, organism-based, Macaca fascicularis; design: dose 20 mg/kg, route intravenous; conditions: in vivo; summary of the method: as §2
[5] = system: Rattus norvegicus; assay: Terminal half life in Sprague-Dawley rat at 20 mg/kg, iv; type: ADME, organism-based; design: dose 20 mg/kg, route intravenous; conditions: in vivo; summary of the method: as §1
[6] = system: Canis familiaris; assay: Terminal half life in Beagle dog at 20 mg/kg, iv; type: ADME, organism-based, Canis lupus familiaris; design: dose 20 mg/kg, route intravenous; conditions: in vivo; summary of the method: as §1
[7] = system: Cynomolgus monkey; assay: Terminal half life in cynomolgus monkey at 20 mg/kg, iv; type: ADME, organism-based, Macaca fascicularis; design: dose 20 mg/kg, route intravenous; conditions: in vivo; summary of the method: as §1
[8] = system: Rattus norvegicus; assay: Cmax in Sprague-Dawley rat at 20 mg/kg, iv; type: ADME, organism-based; design: dose 20 mg/kg, route intravenous; conditions: in vivo; summary of the method: as §1
[9] = Cmax in Beagle dog at 20 mg/kg, iv; type: ADME, organism-based, Canis lupus familiaris; design: dose 20 mg/kg, route intravenous; conditions: in vivo; summary of the method: as §1
[10] = system: Cynomolgus monkey; assay: Cmax in cynomolgus monkey at 20 mg/kg, iv; type: ADME, organism-based, Macaca fascicularis; design: dose 20 mg/kg, route intravenous; conditions: in vivo; summary of the method: as §1
[11] = system: Rattus norvegicus; assay: AUC (0 to infinity) in Sprague-Dawley rat at 20 mg/kg, iv; type: ADME, organism-based, Plasma; design: time infinity, dose 20 mg/kg, route intravenous; conditions: in vivo; summary of the method: as §1
[12] = system: Canis familiaris; assay: AUC (0 to infinity) in Beagle dog at 20 mg/kg, iv; type: ADME, organism-based, Canis lupus familiaris, Plasma; design: time infinity, dose 20 mg/kg, route intravenous; conditions: in vivo; summary of the method: as §1
[13] = system: Cynomolgus monkey; assay: AUC (0 to infinity) in cynomolgus monkey at 20 mg/kg, iv; type: ADME, organism-based, Macaca fascicularis, Plasma; design: time infinity, dose 20 mg/kg, route intravenous; conditions: in vivo; summary of the method: as §1
[14] = system: Mus musculus; assay: Cmax in mouse at 100 mg/kg, po; type: ADME, organism-based; design: dose 100 mg/kg, route oral; conditions: in vivo
Summary of the method: (§3)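 Female mice given the mono-TFA salt orally at 100 mg/kg as a solution in PBS.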

[15] = system: Mus musculus; assay: AUC in mouse at 100 mg/kg, po; type: ADME, organism-based, Plasma; design: dose 100 mg/kg, route oral; conditions: in vivo; summary of the method: as §3
[16] = system: Mus musculus; assay: Toxicity in po dosed mouse xenografted with human MDA-MB-231 cells assessed as effect on body weight measured on days 28; type: organism-based; conditions: in vivo
Summary of the method: (§4)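 MDA-MB-231 cells (1.5 × 10^7, 1:1 Matrigel in PBS) implanted subcutaneously in right flank of female nude mice aged 6–8 weeks; ten per group, mean starting tumor 168 mm3. Oral gavage in PBS vehicle, 4.0 mL/kg, schedules including 10, 50 or 100 mg/kg weekly, 10 mg/kg daily or every third day. Body weights measured twice weekly.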

[17] = system: Mus musculus; assay: Toxicity in mouse xenografted with human MDA-MB-231 cells assessed as effect on body weight at 100 mg/kg, po after 28 days; type: organism-based; design: dose 100 mg/kg, route oral; conditions: in vivo, 672 h; summary of the method: as §4
[18] = system: Rattus norvegicus; assay: Volume of distribution at steady state in Sprague-Dawley rat at 1 mg/kg, iv; type: ADME, organism-based; design: dose 1 mg/kg, route intravenous; conditions: in vivo; summary of the method: as §2
[19] = Volume of distribution at steady state in Beagle dog at 1 mg/kg, iv; type: ADME, organism-based, Canis lupus familiaris; design: dose 1 mg/kg, route intravenous; conditions: in vivo, read-out: Vdss; summary of the method: as §2
[20] = system: Cynomolgus monkey; assay: Volume of distribution at steady state in cynomolgus monkey at 1 mg/kg, iv; type: ADME, organism-based, Macaca fascicularis; design: dose 1 mg/kg, route intravenous; conditions: in vivo; summary of the method: as §2
[21] = system: Rattus norvegicus; assay: Terminal half life in Sprague-Dawley rat at 1 mg/kg, iv; type: ADME, organism-based; design: dose 1 mg/kg, route intravenous; conditions: in vivo; summary of the method: as §1
[22] = system: Canis familiaris; assay: Terminal half life in Beagle dog at 1 mg/kg, iv; type: ADME, organism-based, Canis lupus familiaris; design: dose 1 mg/kg, route intravenous; conditions: in vivo; summary of the method: as §1
[23] = system: Cynomolgus monkey; assay: Terminal half life in cynomolgus monkey at 1 mg/kg, iv; type: ADME, organism-based, Macaca fascicularis; design: dose 1 mg/kg, route intravenous; conditions: in vivo; summary of the method: as §1
[24] = system: Rattus norvegicus; assay: Cmax in Sprague-Dawley rat at 1 mg/kg, iv; type: ADME, organism-based; design: dose 1 mg/kg, route intravenous; conditions: in vivo; summary of the method: as §1
[25] = system: Canis familiaris; assay: Cmax in Beagle dog at 1 mg/kg, iv; type: ADME, organism-based, Canis lupus familiaris; design: dose 1 mg/kg, route intravenous; conditions: in vivo; summary of the method: as §1
[26] = system: Cynomolgus monkey; assay: Cmax in cynomolgus monkey at 1 mg/kg, iv; type: ADME, organism-based, Macaca fascicularis; design: dose 1 mg/kg, route intravenous; conditions: in vivo; summary of the method: as §1
[27] = system: Rattus norvegicus; assay: AUC (0 to infinity) in Sprague-Dawley rat at 1 mg/kg, iv; type: ADME, organism-based, Plasma; design: time infinity, dose 1 mg/kg, route intravenous; conditions: in vivo; summary of the method: as §1
[28] = system: Canis familiaris; assay: AUC (0 to infinity) in Beagle dog at 1 mg/kg, iv; type: ADME, organism-based, Canis lupus familiaris, Plasma; design: time infinity, dose 1 mg/kg, route intravenous; conditions: in vivo; summary of the method: as §1
[29] = system: MDA-MB-231; assay: Antitumor activity against human MDA-MB-231 cells xenografted in mouse assessed as reduction in tumor volume at 100 mg/kg, po administered once in week measured on day 21 relative to control; design: scale not given: the % may be the effect or the level left

AUC [1]: 0.71 µM·h
Vdss [2]: 1.7 L/kg
Vdss [3]: 1.5 L/kg
Vdss [4]: 2.2 L/kg
beta t1/2 [5]: 50.4 min
beta t1/2 [6]: 120 min
beta t1/2 [7]: 46.2 min
Cmax [8]: 31 µM
Cmax [9]: 30 µM
Cmax [10]: 24 µM
AUC [11]: 25 µM·h
AUC [12]: 36 µM·h
AUC [13]: 19 µM·h
Cmax [14]: 53.7 µM
AUC [15]: 203.5 µM·h
Vdss [18]: 2 L/kg
Vd [19]: 1 L/kg
Vdss [20]: 1.6 L/kg
beta t1/2 [21]: 25.8 min
beta t1/2 [22]: 54 min
beta t1/2 [23]: 26.4 min
Cmax [24]: 1.1 µM
Cmax [25]: 3.8 µM
Cmax [26]: 1.46 µM
AUC [27]: 0.51 µM·h
AUC [28]: 2.1 µM·h
Compound: CN[C@@H](C)C(=O)N[C@H](C(=O)N1CCC[C@H]1C(=O)Nc1snnc1-c1ccccc1)C1CCCCC1.O=C(O)C(F)(F)F
Activity [16]: >= 5%
Activity [17]: Toxic
Activity [29]: 85%
